Results pooled from the literature.
Compare with care: the assays were run in different laboratories.
CYP2E1: Cytochrome P450 2E1 (CYP2E1, Homo sapiens, UniProt P05181)

CCN(CC)C(=S)S — inhibition (CYP2E1; enzyme activity, inhibitor; human, liver microsomes; 50 µM): 75%
Nc1ccc(C=Cc2ccc([125I])cc2)cc1 — tracer uptake (Swiss mouse, brain; intravenous, 5 µCi, 2 min): 2.29 %ID/g
CC(C)(C)OC(=O)CN1C(=O)Cc2c([nH]c3ccc(Br)cc23)-c2ccc(Cl)cc21 — CC50 (J774; cell growth or viability, WST-1; 24 h): ≤ 100 µM
Cn1ccc(COc2cnc(C(N)=O)cc2-c2ccc(O[11CH3])cc2F)n1 — tracer uptake (male mouse, lung; intravenous, 2.5 MBq, 5 min): 2.61 %ID/g
CC1COc2ccccc2N1C(=O)C(Cl)Cl (stereo not shown) — microsomal CLint (metabolic stability; male monkey, liver microsomes; 5 µM, pH 7.4): 900 µL/min/mg
O=c1[nH]c2cc(-c3ccc(F)cc3)sc2c(=O)n1O — viability (HFF; cell growth or viability, MTS; 10 µM, 7 days): 61%
CN(C(=O)n1cnc(-c2ccc[n+]([O-])c2)c1)C1CCCCC1 — Cmax (male cynomolgus monkey, plasma; oral, 0.1 mg/kg): 37.1 ng/mL
CN(C)C(=O)CN1C(=O)Cc2c([nH]c3ccc(Br)cc23)-c2ccc(Cl)cc21 — CC50 (J774; cell growth or viability, WST-1; 24 h): ≥ 100 µM
O=c1[nH]c2cc(-c3ccccc3)sc2c(=O)n1O — viability (HFF; cell growth or viability, MTS; 10 µM, 7 days): 85%
CCN(CC)C(=O)CN1C(=O)Cc2c([nH]c3ccc(Br)cc23)-c2ccc(Cl)cc21 — CC50 (J774; cell growth or viability, WST-1; 24 h): ≥ 100 µM
O=c1[nH]c2sc(-c3ccc(F)cc3)cc2c(=O)n1O — viability (HFF; cell growth or viability, MTS; 10 µM, 7 days): 112%
O=C(CN1C(=O)Cc2c([nH]c3ccc(Br)cc23)-c2ccc(Cl)cc21)N1CCCC1 — CC50 (J774; cell growth or viability, WST-1; 24 h): ≤ 100 µM
O=c1[nH]c2sc3c(c2c(=O)n1O)CCN(Cc1ccccc1)C3 — viability (HFF; cell growth or viability, MTS; 10 µM, 7 days): 104%
C[C@@H](c1ccc2nccn2c1)n1nnc2ncc(-c3cnn(C)c3)nc21 — IC50 (CYP2E1; enzyme activity, inhibitor; human, liver microsomes; pH 7.4): 100 µM
O=c1[nH]c2sc3c(c2c(=O)n1O)CCNC3 — viability (HFF; cell growth or viability, MTS; 10 µM, 7 days): 107%
O=C(CCCCCCC(=O)Nc1ccc(CC[18F])cc1)NO — tracer uptake (male nude mouse, stomach; intravenous, 1 h, tumour-bearing): 1.5 %ID/g
